In assay [1] the test system is Candida albicans. Briefly: Antifungal activity against Candida albicans ATCC 64124 after 48 hrs by CLSI M27-A3 method. The format is functional. The settings on record: ATCC 64124, 48 h.
For assay [2], the system named is Candida albicans. Nature of the assay: Antifungal activity against Candida albicans ATCC MYA-1237 after 48 hrs by CLSI M27-A3 method. The format is functional. Particulars: ATCC MYA-1237, 48 h.
Assay [3] has as its system Aspergillus flavus. Briefly: Antifungal activity against Aspergillus flavus ATCC MYA-3631 after 48 hrs by CLSI M38-A2 method. Particulars: ATCC MYA-3631, 48 h. The assay is classed as functional.
Assay [4] has as its system Nakaseomyces glabratus. Nature of the assay: Antifungal activity against Candida glabrata ATCC 2001 after 48 hrs by CLSI M27-A3 method. Particulars: CBS 138, 48 h. The assay is classed as functional.
The subject of assay [5] is Candida albicans. Nature of the assay: Antifungal activity against Candida albicans ATCC MYA-2876 after 48 hrs by CLSI M27-A3 method. The format is functional. Particulars: ATCC MYA-2876, 48 h.
The test system of assay [6] is Candida albicans. Nature of the assay: Antifungal activity against Candida albicans ATCC MYA-1003 after 48 hrs by CLSI M27-A3 method. The assay is classed as functional. Particulars: ATCC MYA-1003, 48 h.
Assay [7] deals with Candida albicans. Briefly: Antifungal activity against Candida albicans ATCC MYA-2310 after 48 hrs by CLSI M27-A3 method. The assay is classed as functional. Particulars: ATCC MYA-2310, 48 h.
The subject of assay [8] is Candida albicans. Briefly: Antifungal activity against Candida albicans ATCC MYA-90819 after 48 hrs by CLSI M27-A3 method. The assay is classed as functional. Particulars: ATCC MYA-90819, 48 h.
Assay [9] deals with Aspergillus nidulans. Nature of the assay: Antifungal activity against Aspergillus nidulans ATCC 38163 after 48 hrs by CLSI M38-A2 method. The format is functional. Particulars: ATCC 38163, 48 h.
Assay [10] has as its system Candida albicans. Nature of the assay: Induction of ROS production in Candida albicans ATCC 10231 at 8 to 16 ug/ml after 1 hr by DCFH-DA probe based fluorescence microscopy. The assay is classed as functional, organism-based. An outline of the steps:
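C. albicans ATCC 10231 yeast cells exposed to drug at 8 and 16 µg/mL for 1 h at 35 °C, alongside untreated and AmB controls. Cells were then stained with DCFH-DA (20 µg/mL) for 30 min in the dark. Intracellular ROS was visualised by fluorescence microscopy.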

In assay [11] the test system is Pichia kudriavzevii. Nature of the assay: Antifungal activity against Candida krusei ATCC 6258 after 48 hrs by CLSI M27-A3 method. The format is functional. The settings on record: ATCC 6258, 48 h.
Assay [12] concerns Aspergillus terreus. Nature of the assay: Antifungal activity against Aspergillus terreus ATCC MYA3633 after 48 hrs by CLSI M38-A2 method. The assay is classed as functional. The settings on record: ATCC MYA3633, 48 h.
Assay [13] relates to Candida parapsilosis. Briefly: Antifungal activity against Candida parapsilosis ATCC 22019 after 48 hrs by CLSI M27-A3 method. The assay is classed as functional. The settings on record: Lodderomyces parapsilosis, ATCC 22019, 48 h.
In assay [14] the test system is Candida albicans. Briefly: Antifungal activity against Candida albicans ATCC 10231 after 48 hrs by CLSI M27-A3 method. The assay is classed as functional. The settings on record: ATCC 10231, 48 h.
The subject of assay [15] is Candida albicans. Nature of the assay: Fungicidal activity against Candida albicans ATCC 64124 assessed as reduction in fungal population at MIC after 9 hrs by time kill assay. The format is functional.
In assay [16] the test system is Candida albicans. Briefly: Fungicidal activity against Candida albicans ATCC 64124 assessed as reduction in fungal population at 2 times MIC after 24 to 48 hrs by time kill assay. The format is functional.
In assay [17] the test system is Candida albicans. Nature of the assay: Induction of ROS production in Candida albicans ATCC 10231 at 1 to 2 times MIC after 1 hr by DCFH-DA probe based fluorescence microscopy. The format is functional, organism-based.

SMILES strings stand for the structures. Converted amounts (≈) assume the structure as drawn. The source made the active and inactive calls. No cut-off for these calls is given here.

Take `CCCCCCCCCCCCN1CCN(c2ccc3nc(-c4ccc5nc(-c6ccc(O)cc6)[nH]c5c4)[nH]c3c2)CC1`: the MIC in assay [1], in assay [2], in [3], in assay [4], in assay [5] and in assay [6] was above 31.2 µg/mL throughout. Moreover, the minimum inhibitory concentration (MIC) in [7], in [8], in assay [9], in assay [11], in assay [12] and in [13] was above 31.2 µg/mL in each case. In addition, the MIC in [14] was above 31.2 µg/mL. Also, in assay [10], the result was inactive.

For the molecule `C[C@@H]1[C@H](O)[C@@H](C)/C=C/C=C/C=C/C=C/C=C/C=C/C=C/[C@H](O[C@@H]2O[C@H](C)[C@@H](O)[C@H](N)[C@@H]2O)C[C@@H]2O[C@](O)(C[C@@H](O)C[C@@H](O)[C@H](O)CC[C@@H](O)C[C@@H](O)CC(=O)O[C@H]1C)C[C@H](O)[C@H]2C(=O)O` [AMPHOTERICIN B], the MIC was found to be 3.9 µg/mL (≈ 4.22 µM) in assay [1]; 3.9 µg/mL (≈ 4.22 µM) in assay [2]; 1.95 µg/mL (≈ 2.11 µM) in assay [4]; 1.95 µg/mL (≈ 2.11 µM) in assay [5]; 3.9 µg/mL (≈ 4.22 µM) in assay [6]; 1.95 µg/mL (≈ 2.11 µM) in [7]. For the same molecule, the minimal inhibitory concentration (MIC) in [8] is 0.975 µg/mL (≈ 1.06 µM); in assay [11], 3.9 µg/mL (≈ 4.22 µM); in assay [12], 3.9 µg/mL (≈ 4.22 µM); in [13], 1.95 µg/mL (≈ 2.11 µM); in [14], 3.9 µg/mL (≈ 4.22 µM). Also, the outcome in [15], in assay [16] and in assay [17] was Active.

These data come from ChEMBL document CHEMBL3817731, “Synthesis and investigation of novel benzimidazole derivatives as antifungal agents” (Bioorg Med Chem, 2016).
